{
  "source": "paper PMC6265067",
  "about": "(Nature, 2018)",
  "molecules": {"B1": {"name": "D53 D2 domain: D53 D2 domain (D53-D2, 718–1,131) (protein)", "chain": "NSDLSNYKLLVERLFKVVGRQEEALSAICESIVRCRSTESRRGPNRNDIWLCFHGSDSMAKKRIAVALAELMHGSKDNLIYLDLNLQDWDDSSFRGKTGIDCIVEQLSKKRQSVLFLDNIDRADCLVQDSLSDAIKSGRFQDMRGKVVDINDSIVVLSRSMIQGSKNGLEEGLSFSEEKILATRGHRLKILVEPGRAITSGCPSGKVVVSPRHFLTKIQASLCSGSISKRKLSISDDQEKLQESPSSSKRLHRTSSVPFDLNLPVDEDEPLDADDDSSSHENSYGNTEKSIDALLHSVDGSINFKPFDFDKLADDMLQEFSNILRKNLGSECMLEIDVGAMEQILAAAWKSEEDRKPVPTWLEQVFARSLDELKLKRKHVSSSTLRLVACEDTVPAVKGDGLGVLLPPRIILDC", "modifications": "left off: GST, end not stated, kept"}, "B2": {"name": "C-terminally truncated D3 mutant protein: D3ΔCTH (O. sativa, residues 1–693) co-expressed with ASK1 (protein, UniProt Q5VMP0 1-693, looked up, fragment)", "chain": "MAEEEEVEEGRSSSSAILDLPEPLLLHILSFLTDVRSRHRAALACGRMRAAERATRSELSLRGDPRSPGFLFLSHAFRFPALEHLDLSLVSPWGHPLLSSVPPCGGGGGGAPSASSSSGMNVYHPEAISEQNAFIAARLAGCFPAVTSLAVYCRDPTTLANLTPHWQASLRRVKLVRWHQRPPTLPDGADLEPLLETCAALRELDLSEFYCWTEDVVRALTTHPSATAALTHLDLGLAAATDGFKSSELGPIAASCPNLRKLVAPCLFNPRFSDCVGDDALLSLATSCPRLTVLRLSEPFEAAANIQREEAAITVAGLVAFFAALPALEDFTMDLQHNVLEAAPAMEALARRCPRIKFLTLGSFQGLCKASWLHLDGVAVCGGLESLYMKNCQDLTDASLAAIGRGCRRLAKFGIHGCDLVTSAGIRRLAFTLRPTLKEVTVLHCRLLHTAECLTALSPIRDRIESLEINCVWNTTEQPCSVANGTTTECDPEDDELGEVYESAAKKCRYMEFDDLGSWEMLRSLSLWFSAGQLLSPLISAGLDSCPVLEEISIKVEGDCRTCPRPAPRTIFGLSDLAGFPVLAKMKLDLSEAVGYALTAPTGQMDLSLWERFYLHGIESLQTLYELDYWPPQDKDVHHRSLTLPAVGLIQRCVGLRKLFIHGTTHEHFMTFFLSIPNLRDMQLREDYYPAPE", "modifications": "co-expressed with ASK1"}, "B3": {"name": "D53: Full length D53 (O. sativa), expressed as a GST fusion protein (protein)", "chain": "MPTPVAAARQCLSPAAVPALDAAVASSRRRAHAQTTSLHLISSLLAPPAPPLLRDALARARSAAYSPRVQLKALDLCFAVSLDRLPSVSASSSSSGAADEPPVSNSLMAAIKRSQANQRRNPDTFHFYHQAATAQTPAAVKVELSHLVLAILDDPVVSRVFAEAGFRSGDIKLAILRPAPPMPLLGRLPTRTRPPPLFLCSFAAADDADVPSPAGNLAGAGEENCRRIAEILSRGRNPMLVGVGAASAADDFAAASPYRIIHVDPNTIDRSDLGVAAAMASATSGLIISIGDLKQLVPDEDAEAQEKGRRVVAEVTRVLETHSKVGRVWVMGWSATYETYLAFLSKFPLVDKDWDLQLLPITAVHAAATAGPAAAAAGLMPPATTVAAFSKPAASLMDSFVPFGGFLCDNYEENSLTANSCPQALRCQQCNDKYEQEVATIISASGITAEDHHQGGLPSLLQNGSMMGPNNGFDPVKARDDRMVLNSKILNLRKKWNEYCLRLHQDHQRINRDPYKPFPRYIGVPTDKERSANSSKGSESVGVQKDVIKPCAVSAVHSSSTARPISSPSVTNKRNEDLVLNLQARHSKSDENLQERGMQSQHGTLSNVDNPDDHVSPSSAAPVETDLVLGTPRECSSKGSSSTCSKRVEDSERSVHLVPKKVDDLNLKHPQLSVQPNSCSWSSINVGKTSHSTLHSVASGGFSAFGQWQKRSPLAAQNSDLSNYKLLVERLFKVVGRQEEALSAICESIVRCRSTESRRGPNRNDIWLCFHGSDSMAKKRIAVALAELMHGSKDNLIYLDLNLQDWDDSSFRGKTGIDCIVEQLSKKRQSVLFLDNIDRADCLVQDSLSDAIKSGRFQDMRGKVVDINDSIVVLSRSMIQGSKNGLEEGLSFSEEKILATRGHRLKILVEPGRAITSGCPSGKVVVSPRHFLTKIQASLCSGSISKRKLSISDDQEKLQESPSSSKRLHRTSSVPFDLNLPVDEDEPLDADDDSSSHENSYGNTEKSIDALLHSVDGSINFKPFDFDKLADDMLQEFSNILRKNLGSECMLEIDVGAMEQILAAAWKSEEDRKPVPTWLEQVFARSLDELKLKRKHVSSSTLRLVACEDTVPAVKGDGLGVLLPPRIILDC", "modifications": "left off: GST, end not stated, kept"}},
  "key": {"D14 / D3": {"test_system": "D14 / D3", "test": "AlphaScreen assay of GST-D14 / His-D3 interaction in response to GR24", "assay_type": "binding, O. sativa", "settings": "increasing GR24, pH 6.5, mean ± s.d. of biological triplicates", "summary_of_the_method": "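GST-D14 is held on glutathione donor beads and His-D3 (ASK1-D3 complex, 1 μM) on anti-6xHis acceptor beads, both at 5 μg/ml. D14 at 100–500 nM. Buffer is 50 mM MES, 150 mM NaCl, 1 mM DTT, 0.1 mg/ml BSA. GR24 is titrated. Signal is read at 520–620 nm after 680 nm excitation, averaged over three experiments.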"}, "AtSMXL7-YFP": {"test_system": "AtSMXL7-YFP", "test": "SMXL7-YFP level in tobacco epidermal cells", "assay_type": "cell-based, Arabidopsis thaliana, expressed in Nicotiana benthamiana", "settings": "co-expressed with D14-CTH-mCherry; 10 μM GR24, 120 min; n=7 nuclei; p = 4.401×10^−2"}, "D14-D3-ASK1": {"test_system": "D14-D3-ASK1", "assay_type": "binding, O. sativa (ASK1: A. thaliana)", "settings": "for complex formation with D14-D3-ASK1: in the presence of GR24 (100–200 μM)", "summary_of_the_method": "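Purified proteins (20–50 μM) were preincubated for 1 h at 4 °C with 100–200 μM GR24, or with acetone as control, in 20 mM HEPES pH 7.0, 150 mM NaCl, 2 mM DTT. Samples were run on Superdex-200 Increase 10/300 at 0.5 mL/min. Fractions of 0.5 ml were analysed by SDS-PAGE with Coomassie staining; repeated at least three times.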"}, "D14 / D53-D2": {"test_system": "D14 / D53-D2", "test": "GST-pulldown of D14 and D53-D2 in the presence of D3-CTH", "assay_type": "binding, O. sativa", "settings": "in the presence of GR24, repeated thrice", "summary_of_the_method": "(§1)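 GST-tagged bait (~20–40 μg) and His-tagged or untagged prey (~10–25 μg) were incubated with GST beads for 30 min at 4 °C in 40 mM Tris-HCl pH 7, 100 mM NaCl, 2 mM DTT, 0.01% BSA. GR24 was at 20–100 μM with acetone as control. Beads were washed in 250 mM NaCl buffer with 0.01% Tween 20 and eluted with SDS sample buffer or 5 mM glutathione. Read-out: SDS-PAGE with Ponceau or anti-GST/anti-His Western.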"}, "D14 [1]": {"target": "T1, D14 (Oryza sativa subsp. japonica, UniProt Q10QA5)", "T1 sequence (Q10QA5 52-318)": "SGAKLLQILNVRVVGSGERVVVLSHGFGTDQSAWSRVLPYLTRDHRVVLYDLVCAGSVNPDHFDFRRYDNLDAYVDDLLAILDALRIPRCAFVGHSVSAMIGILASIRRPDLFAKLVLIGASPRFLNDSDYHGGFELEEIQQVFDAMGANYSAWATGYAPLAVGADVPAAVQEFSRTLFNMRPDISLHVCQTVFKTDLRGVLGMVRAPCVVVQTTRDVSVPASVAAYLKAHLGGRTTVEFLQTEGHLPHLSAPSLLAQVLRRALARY", "test": "AlphaScreen competition of D3-CTH peptide with His-D3 for binding GST-D14", "design": "species or system O. sativa", "settings": "10 μM GR24 (saturating), dose-dependent, 50 mM MES pH 6.5, 150 mM NaCl, 1 mM DTT, 0.1 mg/ml BSA, mean ± s.d. of biological triplicates"}, "D53-D2 / D14": {"test_system": "D53-D2 / D14", "test": "AlphaScreen assay of D53-D2-D14 interaction", "assay_type": "binding, O. sativa", "settings": "DMSO control, mean ± s.d. of biological triplicates", "summary_of_the_method": "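AlphaScreen proximity read. The GST-tagged partner sits on glutathione donor beads and the His-tagged partner on anti-6xHis acceptor beads (5 μg/ml each). Uses 100–500 nM D14 or D53 and 1 μM ASK1-D3 in 50 mM MES pH 6.5, 150 mM NaCl, 1 mM DTT, 0.1 mg/ml BSA. Excitation 680 nm, emission 520–620 nm. Peptide reactions carry matched DMSO; DMSO-only serves as control.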"}, "D14 [2]": {"target": "T1, D14", "test": "YLG hydrolysis assay", "assay_type": "biochemical, O. sativa", "summary_of_the_method": "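Recombinant rice D14 (residues 52–318, SUMO tag cleaved) at 1–2 μg, with co-expressed ASK1-D3 complex and D53-D2, plus YLG. Buffer is 50 mM MES pH 6.5, 150 mM NaCl, 1 mM DTT under plate seal. Fluorescence (ex 480/em 520 nm) is read every 10 s over 50–60 min and converted to fluorescein concentration via a standard curve before curve fitting. Repeated at least three times.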"}, "D14 [3]": {"target": "T1, D14", "test": "Pull-down assay with GST-tagged D53-N, D53-D1 or D53-D2 and His-D14", "assay_type": "binding, O. sativa", "settings": "GST-tagged D53 domains, GR24", "summary_of_the_method": "as §1"}, "D53": {"test_system": "D53", "test": "D53 stability in a reconstituted cell-free system", "assay_type": "biochemical, O. sativa (extract: Arabidopsis seedlings)", "settings": "max2–1 seedling extract; 10 μM GR24; 22 °C"}},
  "data": [
    {"molecule": "CC1=C[C@H](O/C=C2/C(=O)O[C@@H]3c4ccccc4C[C@H]23)OC1=O", "note": "[GR24]", "values": [
      {"measurement": "D3-D14 interaction", "setting": "D14 / D3", "result": "GR24-dependent D3-D14 interaction"},
      {"measurement": "SMXL7 reduction upon GR24 treatment", "setting": "AtSMXL7-YFP", "result": 11.8, "unit": "%"}
    ]},
    {"molecule": "CCOC(=O)c1ccccc1-c1c2ccc(=O)cc-2oc2cc(OC3C=C(C)C(=O)O3)ccc12", "note": "(stereo not shown) [YLG, Yoshimulactone Green, reference compound]", "values": [
      {"measurement": "complex assembly among D14, D3-ASK1 and D53-D2", "setting": "D14-D3-ASK1; Superdex-200, in the presence of YLG", "result": "can induce complex assembly among D14, D3-ASK1, and the D53-D2 domain"}
    ]},
    {"molecule": "D3-CTH peptide: 28 amino acids D3-CTH peptide (28aa, D3_693–720), O. sativa (ENDLMFTEMRAESWLRFEVQLNSRQIDD; UniProt Q5VMP0 693-720, looked up, fragment)", "values": [
      {"measurement": "stimulation of D14 and D53-D2 pulling down each other", "setting": "D14 / D53-D2", "result": "able to stimulate D14 and D53-D2 to pull down each other in the presence of GR24"},
      {"measurement": "competition with D3 for binding D14", "setting": "D14 [1]", "result": "able to compete with D3 for binding D14"},
      {"measurement": "promotion of D53-D2-D14 interaction", "setting": "D53-D2 / D14", "result": "elicited the same effect in a dose-dependent manner"}
    ]},
    {"molecule": "D3_693–707: 15aa D3 peptide (ENDLMFTEMRAESWL; UniProt Q5VMP0 693-707, looked up, fragment)", "values": [
      {"measurement": "promotion of D53-D2-D14 interaction", "setting": "D53-D2 / D14", "result": "did not stimulate binding"}
    ]},
    {"molecule": "D3_708–720: 13aa D3 peptide (RFEVQLNSRQIDD; UniProt Q5VMP0 708-720, looked up, fragment)", "values": [
      {"measurement": "promotion of D53-D2-D14 interaction", "setting": "D53-D2 / D14", "result": "did not stimulate binding"}
    ]},
    {"molecule": "B1", "values": [
      {"measurement": "complex formation with D14-D3-ASK1", "setting": "D14-D3-ASK1; Superdex-200", "result": "can form a stable complex with D14-D3-ASK1 in the presence of GR24"},
      {"measurement": "requirement for stable association with D14", "setting": "D14-D3-ASK1; Superdex-200, ± ASK1-D3, GR24", "result": "stably associated with D14 only in the presence of D3 and GR24"},
      {"measurement": "effect on D3-ASK1-arrested D14 kinetics", "setting": "D14 [2]; D14 + ASK1-D3, D53-D2 at two concentrations", "result": "little change in the enzymatic kinetics"},
      {"measurement": "binding D14", "setting": "D14 [3]", "result": "solely responsible for binding D14 in a GR24-dependent manner"}
    ]},
    {"molecule": "B2", "values": [
      {"measurement": "ternary complex with D14 and D53-D2", "setting": "D14-D3-ASK1; sizing column, D14-GR24, D53-D2", "result": "could neither form a ternary complex with D14 and D53-D2 on a sizing column"},
      {"measurement": "restoration of D53-degrading activity of max2–1 extracts", "setting": "D53", "result": "nor restore the D53 degradation activity of the max2–1 extracts"}
    ]},
    {"molecule": "B3", "values": [
      {"measurement": "complex formation with D14-D3-ASK1", "setting": "D14-D3-ASK1; Superdex-200", "result": "can form a stable complex with D14-D3-ASK1 in the presence of GR24"},
      {"measurement": "effect on D14 inhibited by D3 C-terminal peptide", "setting": "D14 [2]; D14 + D3-CTH, initial reaction and slow linear phase", "result": "robustly blocked the inhibition of the enzymatic activity of D14 by the D3 C-terminal peptide"}
    ]}
  ]
}
